Most compounds without a hit are left out; they make up all but 4.7% or so of the library.
MT1-MMP act inh = blockers of MT1-MMP proenzyme processing, primary screen, HT1080 RFP-PRO-GFP cells, GFP/RFP fluorescence. Matrix metalloproteinase-14 (Homo sapiens), P50281. GFP/RFP ratio change, % at 20 µM. GFP/RFP ratio fluorescence, overnight; percent of plate control window, DMSO zero. 360,000 tested, 0.061% active;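 active = GFP/RFP ratio change of at least 30% with cell ATP level not reduced by more than half and red fluorescence within 50% of control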
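Material – HT1080 RFP-PRO-GFP cells · Control set – DMSO wells and RFP-L50D-GFP cells · Incubation – overnight cell settling, then overnight compound exposure, 37 °C, 5% CO2 · Compound dosing – single-point 20 µM compound, 1% DMSO · Read-out – GFP/RFP fluorescence ratio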
MPTP inh = mitochondrial permeability transition pore inhibitors, primary screen, biochemical, isolated mouse mitochondria, absorbance; AID 602449, 2012; Ca2+ swelling absorbance, 30 min; inhibition, % at 10 µM; 360,000 tested, 1.4% active;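 active = inhibition of 50% or more, scaled per plate between neutral and stimulator controls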
ADAM10 inh = human ADAM10 inhibitors, primary screen, biochemical, QFRET, HTS; Disintegrin and metalloproteinase domain-containing protein 10 (Homo sapiens), O14672; recombinant ADAM10, EDANS/DABCYL FRET peptide cleavage, 3 h; inhibition, % at 7 µM; 370,000 tested, 0.62% active; AID 720582, 2013;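 active = inhibition above a per-campaign cutoff equal to the mean of compounds falling between control-based bounds plus 3 SD, cut at about 20% in these data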
Target sequence (O14672 214-748 limits assumed): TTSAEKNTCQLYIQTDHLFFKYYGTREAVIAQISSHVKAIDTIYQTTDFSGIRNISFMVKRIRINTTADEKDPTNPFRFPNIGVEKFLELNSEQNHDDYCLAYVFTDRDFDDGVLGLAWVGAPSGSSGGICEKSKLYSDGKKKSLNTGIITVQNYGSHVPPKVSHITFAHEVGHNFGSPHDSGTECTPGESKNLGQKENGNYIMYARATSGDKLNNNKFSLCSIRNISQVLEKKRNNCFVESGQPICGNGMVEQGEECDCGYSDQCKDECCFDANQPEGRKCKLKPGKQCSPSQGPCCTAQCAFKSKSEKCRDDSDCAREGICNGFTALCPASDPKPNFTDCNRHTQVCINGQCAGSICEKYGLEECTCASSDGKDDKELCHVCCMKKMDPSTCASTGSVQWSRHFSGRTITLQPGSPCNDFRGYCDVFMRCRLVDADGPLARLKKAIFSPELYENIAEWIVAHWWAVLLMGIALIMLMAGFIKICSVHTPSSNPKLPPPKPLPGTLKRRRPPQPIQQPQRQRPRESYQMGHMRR
ADAM17 inh = ADAM17 inhibitors, primary screen, biochemical, QFRET; 370,000 tested, 0.83% active; inhibition, % at 6.95 µM; recombinant ADAM17, EDANS/DABCYL FRET peptide cleavage;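 active = inhibition above the mean of compounds lying between control limits plus 3 SD, set per campaign, cut at about 8.5% in these data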
SKN-1 inh = suppressors of acrylamide-induced Pgst-4::GFP reporter in worms, primary screen, SKN-1 inhibitor project, whole organism, uHTS, GFP/RFP fluorescence ratio, strain VP596 | AID 624304, 2012 | 360,000 tested, 0.49% active | inhibition, % at 21.8 µM | C. elegans VP596 Pgst-4::GFP/RFP ratio, 24 h;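 active = interference check ratio from 0.5 to 1.5 plus GFP to RFP signal ratio inhibition reaching or exceeding a fixed threshold, cut at about 30% in these data, passing the limit was not always enough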
GRIN3A LBD mod = binders of NR3A ligand-binding domain, primary screen, biophysical, differential scanning fluorimetry, uHTS; 340,000 tested, 2.5% active; NR3A LBD differential scanning fluorimetry, Tm shift; 0% = protein alone, 100% = glycine-bound protein; Tm shift relative to glycine control, % at 25 µM; AID 1259313, 2017; Glutamate receptor ionotropic, NMDA 3A (GRIN3A) ligand-binding domain;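 active = melting temperature shift of at least 10% of the positive control shift, at one fixed dose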
MPTP counter = fluorescence retest of MPTP screen hits in isolated mitochondria, single concentration; shares compounds with MPTP inh; membrane potential, Rhodamine 123 fluorescence; inhibition, % at 10 µM; 5,000 tested, 78% active; in the data active = inhibition above about 22%
ADAM10 confirm = human ADAM10 inhibitors, confirmation, biochemical, QFRET, triplicate. 2,100 tested, 1% active. inhibition, % at 6.95 µM. ADAM10 QFRET peptide cleavage, EDANS fluorescence. shares compounds with ADAM10 inh. AID 743208, 2013;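 active = inhibition above about 20% chosen separately for each screening run, limit read from the data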
ADAM17 counter = ADAM17 inhibitors, counter-screen for ADAM10 exosite inhibitor project, biochemical, QFRET, high throughput | shares compounds with ADAM10 inh | ADAM17 QFRET peptide cleavage, EDANS fluorescence | inhibition, % at 6.95 µM | 2,100 tested, 0.5% active;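 active = mean triplicate inhibition above the solvent-only control wells' mean plus 3 SD, cut at about 12% in these data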
ADAM10 ctr = ADAM10 inhibitors, counter-screen for ADAM17 exosite inhibitor project, biochemical, FRET, human ADAM10. AID 743256, 2014. shares compounds with ADAM17 inh. inhibition, % at 6.95 µM. 2,900 tested, 47% active. recombinant ADAM10, EDANS/DABCYL FRET peptide cleavage, 3 h;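 active = mean inhibition over the triplicate runs exceeds the activity threshold set in the earlier primary screen, cut at about 20% in these data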
ADAM17 confirm = ADAM17 inhibitors, hit retest, confirmation, biochemical, QFRET peptide cleavage; recombinant ADAM17, EDANS/DABCYL QFRET peptide cleavage; AID 743257, 2014; 2,900 tested, 65% active; inhibition, % at 6.95 µM; shares compounds with ADAM17 inh;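 active = mean inhibition across replicates above the hit cutoff set in the primary screen, cut at about 8.5% in these data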
Numbers stand for hits; i = inactive; nt = not tested or not shown.

SMILES | MT1-MMP act inh | MPTP inh | ADAM10 inh | ADAM17 inh | SKN-1 inh | GRIN3A LBD mod | MPTP counter | ADAM10 confirm | ADAM17 counter | ADAM10 ctr | ADAM17 confirm
CN1CCN(C(=O)c2ccc(NS(=O)(=O)c3cccc([N+](=O)[O-])c3)cc2)CC1 | i | i | i | i | i | i | nt | nt | nt | nt | nt
N#CNC(=Nc1cccc(F)c1)SCc1ccccc1F | i | 77 | 23 | i | i | i | 91 | i | i | nt | nt
CCn1nc([N+](=O)[O-])c(C(C#N)c2nc3cc(C(F)(F)F)ccc3s2)c(Cl)c1=O (configuration not stated) | i | 113.9 | 27.6 | 11.0 | i | i | i | i | i | 22.8 | 13.7
O=Cc1c(Sc2ccccc2)nc2ccccn2c1=O | i | i | i | i | i | i | nt | nt | nt | nt | nt
COCCNC(=S)N/N=C(\C)c1ccc(O)cc1 | i | i | i | i | i | i | nt | nt | nt | nt | nt
COc1ccc(CCN(C)C(=O)c2oc3ccccc3c2C)cc1OC | i | i | i | i | i | i | nt | nt | nt | nt | nt
COc1ccc(/C=N/Nc2cc(N3CCCC3)nc(N3CCCC3)n2)cc1 | i | 77 | 65 | i | i | i | 82 | i | i | nt | nt
O=C(O)CCCCCn1c(SCC(=O)c2ccc(O)c(O)c2)nc2ccsc2c1=O | i | i | i | i | i | i | nt | nt | nt | nt | nt
CCOC(=O)CSc1nnc(-c2ccc(S(=O)(=O)NCc3cccs3)cc2)o1 | i | i | i | i | i | i | nt | nt | nt | nt | nt
CCOc1cc(C(=O)OCC(=O)Nc2ccc(SC(F)F)cc2)cc(OCC)c1OCC | i | 50 | i | 10 | i | i | 61 | nt | nt | 38 | 18
CCOc1cc(C)c(S(=O)(=O)Nc2ccc(F)cc2)cc1C | i | i | i | i | i | i | nt | nt | nt | nt | nt
Cc1ccc(N(CC(=O)NCCc2ccc(F)cc2)S(=O)(=O)c2ccc(Cl)c([N+](=O)[O-])c2)c(C)c1 | i | 68 | 26 | 12 | i | i | 70 | i | i | 29 | 15
CC(=O)NN1C(=O)c2ccccc2NC1c1ccc([N+](=O)[O-])o1 (configuration not stated) | i | i | i | i | i | i | nt | nt | nt | nt | nt
COc1ccc(C(=O)COC(=O)C(C(C)C)N2C(=O)C3C4C=CC(C4)C3C2=O)cc1 (configuration not stated) | i | i | i | i | i | i | nt | nt | nt | nt | nt

Source: PubChem BioAssay (several laboratories)
